# Reference: ChEMBL document CHEMBL1155882, “Selective nucleoside triphosphate diphosphohydrolase-2 (NTPDase2) inhibitors: nucleotide mimetics derived from uridine-5'-carboxamide” (J Med Chem, 2008)
# What was measured:
# [1] = molecular target: T1, Ectonucleoside triphosphate diphosphohydrolase 8 (Homo sapiens) (UniProt Q5MY95); assay: Inhibition of human NTPDase 8 expressed in COS7 cells at 1mM; type: cell-based; conditions: COS-7
# T1 sequence (whole entry): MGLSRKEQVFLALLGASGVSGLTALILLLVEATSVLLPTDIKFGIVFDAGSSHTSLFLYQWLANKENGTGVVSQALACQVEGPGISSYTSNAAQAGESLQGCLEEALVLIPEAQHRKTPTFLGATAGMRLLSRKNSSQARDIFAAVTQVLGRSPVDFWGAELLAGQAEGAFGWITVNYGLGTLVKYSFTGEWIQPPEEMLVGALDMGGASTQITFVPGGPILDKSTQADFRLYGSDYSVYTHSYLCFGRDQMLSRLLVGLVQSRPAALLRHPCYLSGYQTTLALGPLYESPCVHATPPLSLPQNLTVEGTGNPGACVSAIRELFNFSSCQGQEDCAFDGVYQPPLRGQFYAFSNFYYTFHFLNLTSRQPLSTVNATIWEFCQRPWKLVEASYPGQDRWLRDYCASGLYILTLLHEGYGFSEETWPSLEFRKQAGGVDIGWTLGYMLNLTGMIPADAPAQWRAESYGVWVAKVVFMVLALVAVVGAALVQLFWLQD
# In short: (§1)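 Transiently transfected COS-7 cell protein extract expressing human enzyme. 1 mM test compound with 400 μM ATP in HEPES 10 mM pH 7.4 buffer (NaCl, KCl, 1 mM MgCl2, 2 mM CaCl2), 37 °C for 10 min. Stopped at 99 °C for 5 min. Products measured by capillary electrophoresis, UV 210 nm, with UMP internal standard. Triplicates in two experiments; empty-pcDNA3 membrane control.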
# [2] = molecular target: T2, Ectonucleoside triphosphate diphosphohydrolase 2 (Homo sapiens) (UniProt Q9Y5L3); assay: Inhibition of human NTPDase 2 expressed in HEK293 cells at 1mM; type: cell-based
# T2 sequence (whole entry): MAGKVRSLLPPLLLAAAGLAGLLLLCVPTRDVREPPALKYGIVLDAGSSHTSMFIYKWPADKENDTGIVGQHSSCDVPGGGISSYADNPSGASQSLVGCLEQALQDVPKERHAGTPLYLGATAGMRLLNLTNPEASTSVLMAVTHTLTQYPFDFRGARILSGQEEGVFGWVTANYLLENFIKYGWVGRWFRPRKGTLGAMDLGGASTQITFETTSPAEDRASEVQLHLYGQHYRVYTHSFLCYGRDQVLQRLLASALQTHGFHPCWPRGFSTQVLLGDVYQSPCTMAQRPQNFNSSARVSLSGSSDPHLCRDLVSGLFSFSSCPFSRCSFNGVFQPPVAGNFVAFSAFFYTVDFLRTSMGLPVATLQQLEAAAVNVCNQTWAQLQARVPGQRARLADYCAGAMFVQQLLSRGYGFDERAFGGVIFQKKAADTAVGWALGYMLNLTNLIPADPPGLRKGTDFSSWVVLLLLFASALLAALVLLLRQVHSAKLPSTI
# In short: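 Membranes from HEK 293 cells stably expressing human NTPDase2 (geneticin selection), prepared by differential and sucrose-gradient centrifugation. 1 mM test compound with 400 μM ATP in 10 mM HEPES pH 7.4 saline (1 mM MgCl2, 2 mM CaCl2), 37 °C for 10 min. Heat-stopped at 99 °C. Nucleotides separated by capillary electrophoresis, UV 210 nm, UMP internal standard. Triplicates, two experiments.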
# [3] = molecular target: T3, P2Y purinoceptor 2 (Homo sapiens, UniProt P41231); assay: Antagonist activity at human P2Y2 receptor expressed in human 1321N1 cells assessed as inhibition of UTP-induced intracellular calcium mobilization at 100 uM by FLUOstar plate reader; type: functional, cell-based
# T3 sequence (P41231 whole entry): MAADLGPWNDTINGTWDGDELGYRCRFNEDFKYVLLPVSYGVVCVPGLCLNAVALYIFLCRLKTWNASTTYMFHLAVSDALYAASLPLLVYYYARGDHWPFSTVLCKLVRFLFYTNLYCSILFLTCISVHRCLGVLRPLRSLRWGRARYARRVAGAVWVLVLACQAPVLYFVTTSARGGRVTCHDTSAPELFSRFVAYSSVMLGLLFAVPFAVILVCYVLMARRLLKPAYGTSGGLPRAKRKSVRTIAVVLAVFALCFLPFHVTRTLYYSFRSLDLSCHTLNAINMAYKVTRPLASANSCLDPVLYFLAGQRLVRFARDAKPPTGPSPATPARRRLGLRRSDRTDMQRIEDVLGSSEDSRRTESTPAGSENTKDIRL
# In short: (§2)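 Human 1321N1 astrocytoma cells express human P2Y2 or P2Y4, or rat P2Y6. Cells are loaded with Fura-2 AM and preincubated with compound at 100 μM. Inhibition of agonist-induced intracellular calcium release is read as Fura-2 fluorescence. The agonist is UTP for P2Y2 and P2Y4, and UDP for P2Y6.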
# [4] = molecular target: T4, Ectonucleoside triphosphate diphosphohydrolase 1 (Homo sapiens) (UniProt P49961); assay: Inhibition of human NTPDase 1 expressed in COS7 cells at 1mM; type: cell-based; conditions: COS-7; in short: as §1
# T4 sequence (whole entry): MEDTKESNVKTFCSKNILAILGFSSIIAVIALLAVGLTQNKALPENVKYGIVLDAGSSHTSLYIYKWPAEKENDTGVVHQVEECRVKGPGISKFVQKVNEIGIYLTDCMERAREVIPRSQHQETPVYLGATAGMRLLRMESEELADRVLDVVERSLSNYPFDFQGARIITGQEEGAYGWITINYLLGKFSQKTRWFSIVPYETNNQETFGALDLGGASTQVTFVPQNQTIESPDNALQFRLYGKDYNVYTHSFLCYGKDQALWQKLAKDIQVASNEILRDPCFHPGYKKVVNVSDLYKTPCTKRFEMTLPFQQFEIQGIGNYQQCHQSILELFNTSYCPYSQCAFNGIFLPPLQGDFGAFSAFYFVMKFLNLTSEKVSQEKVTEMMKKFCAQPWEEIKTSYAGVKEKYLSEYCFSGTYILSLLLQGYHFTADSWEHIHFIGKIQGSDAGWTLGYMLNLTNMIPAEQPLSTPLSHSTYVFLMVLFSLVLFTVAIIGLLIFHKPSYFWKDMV
# [5] = molecular target: T5, Ectonucleoside triphosphate diphosphohydrolase 3 (Homo sapiens) (UniProt O75355); assay: Inhibition of human NTPDase 3 expressed in COS7 cells at 1mM; type: cell-based; conditions: COS-7
# T5 sequence (whole entry): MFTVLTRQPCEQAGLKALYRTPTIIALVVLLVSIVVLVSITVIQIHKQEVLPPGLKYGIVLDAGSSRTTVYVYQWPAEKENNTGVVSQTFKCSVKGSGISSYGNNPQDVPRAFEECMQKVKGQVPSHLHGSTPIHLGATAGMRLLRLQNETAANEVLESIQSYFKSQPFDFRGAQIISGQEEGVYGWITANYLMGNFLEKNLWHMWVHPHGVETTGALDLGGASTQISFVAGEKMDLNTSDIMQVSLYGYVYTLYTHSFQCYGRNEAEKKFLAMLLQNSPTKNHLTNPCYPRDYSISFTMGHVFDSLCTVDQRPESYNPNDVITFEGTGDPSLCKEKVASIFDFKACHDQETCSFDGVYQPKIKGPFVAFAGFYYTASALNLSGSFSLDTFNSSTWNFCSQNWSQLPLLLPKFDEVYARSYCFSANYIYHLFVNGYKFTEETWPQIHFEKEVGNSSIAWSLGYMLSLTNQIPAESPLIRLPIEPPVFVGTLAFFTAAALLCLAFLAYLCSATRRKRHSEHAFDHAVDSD
# In short: (§3)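 NTPDase2 membranes come from stably transfected HEK 293 cells; NTPDase3 and NTPDase8 are transiently expressed in COS-7 cells as crude protein extracts. Buffer is 140 mM NaCl, 5 mM KCl, 1 mM MgCl2, 2 mM CaCl2, 10 mM HEPES pH 7.4, with 400 μM ATP, 37 °C, 10 min, stopped at 99 °C. Products are read by capillary electrophoresis (UV 210 nm, UMP internal standard).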
# [6] = molecular target: P2Y purinoceptor 6 (Rattus norvegicus) (UniProt Q63371); assay: Antagonist activity at rat P2Y6 receptor expressed in human 1321N1 cells assessed as inhibition of UDP-induced intracellular calcium mobilization at 100 uM by NOVOstar plate reader; type: functional, cell-based; in short: as §2
# Sequence of P2Y purinoceptor 6 (Rattus norvegicus) (Q63371 whole entry): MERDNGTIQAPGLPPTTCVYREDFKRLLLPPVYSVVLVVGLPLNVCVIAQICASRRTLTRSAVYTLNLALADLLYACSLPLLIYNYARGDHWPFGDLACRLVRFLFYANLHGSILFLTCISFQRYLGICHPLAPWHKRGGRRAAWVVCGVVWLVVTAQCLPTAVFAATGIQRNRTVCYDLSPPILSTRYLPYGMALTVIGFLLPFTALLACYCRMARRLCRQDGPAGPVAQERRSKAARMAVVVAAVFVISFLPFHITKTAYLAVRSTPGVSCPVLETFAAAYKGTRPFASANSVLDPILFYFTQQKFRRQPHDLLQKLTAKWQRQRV
# [7] = molecular target: T6, P2Y purinoceptor 4 (Homo sapiens, UniProt P51582); assay: Antagonist activity at human P2Y4 receptor expressed in human 1321N1 cells assessed as inhibition of UTP-induced intracellular calcium mobilization at 100 uM by FLUOstar plate reader; type: functional, cell-based; in short: as §2
# T6 sequence (P51582 whole entry): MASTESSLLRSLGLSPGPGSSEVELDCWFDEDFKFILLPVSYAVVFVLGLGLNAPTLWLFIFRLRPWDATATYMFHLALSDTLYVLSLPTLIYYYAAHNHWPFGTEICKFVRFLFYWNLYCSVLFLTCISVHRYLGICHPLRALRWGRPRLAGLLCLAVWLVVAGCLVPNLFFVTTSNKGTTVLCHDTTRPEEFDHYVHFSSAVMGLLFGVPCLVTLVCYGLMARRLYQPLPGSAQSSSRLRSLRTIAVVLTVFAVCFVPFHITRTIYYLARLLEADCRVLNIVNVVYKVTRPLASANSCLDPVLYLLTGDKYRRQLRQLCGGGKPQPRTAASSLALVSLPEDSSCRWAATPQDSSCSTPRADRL
# [8] = Chemical stability in 0.001 N aqueous sodium hydroxide at pH 11 by LC-MS analysis; type: physicochemical; conditions: buffer
# In short: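 Compound from a 2 mM aqueous stock (20 mM NH4OAc) is diluted 10 μL into 990 μL of 0.001 N NaOH (pH 11). It is incubated 2 or 24 h at 37 °C and analysed by C18 LC–ESI-MS, with detection limit about 0.1 μg/mL.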
# [9] = Stability in simulated artificial gastric juice after 24 hrs by LC-MS analysis; type: physicochemical; conditions: simulated gi fluid
# [10] = molecular target: T7, Ectonucleoside triphosphate diphosphohydrolase 2 (Homo sapiens, UniProt Q9Y5L3); assay: Inhibition of human NTPDase 2 expressed in HEK293 cells assessed as residual activity by capillary electrophoresis; type: cell-based; in short: as §3
# T7 sequence (Q9Y5L3 whole entry): T2 sequence (whole entry)
# [11] = molecular target: P2Y purinoceptor 6 (Rattus norvegicus) (UniProt Q63371); assay: Antagonist activity at rat P2Y6 receptor expressed in human 1321N1 cells assessed as inhibition of UDP-induced receptor activation at 100 uM relative to UDP; type: functional, cell-based; design: scale not given: the % may be the effect or the level left; in short: as §2
# [12] = molecular target: T3, P2Y purinoceptor 2; assay: Antagonist activity at human P2Y2 receptor expressed in human 1321N1 cells assessed as inhibition of UTP and ATP-induced receptor activation at 100 uM relative to UTP; type: functional, cell-based; design: scale not given: the % may be the effect or the level left; in short: as §2
# [13] = molecular target: T6, P2Y purinoceptor 4; assay: Antagonist activity at human P2Y4 receptor expressed in human 1321N1 cells assessed as inhibition of UTP-induced receptor activation at 100 uM relative to UTP; type: functional, cell-based; design: scale not given: the % may be the effect or the level left; in short: as §2
# [14] = Metabolic stability in rat liver microsomes after 24 hrs by LC-MS analysis; type: ADME, Microsome; conditions: read-out: Stability
# [15] = Inhibition of rat NTPDase 3
# [16] = molecular target: T8, Ectonucleoside triphosphate diphosphohydrolase 8 (Homo sapiens, UniProt Q5MY95); assay: Inhibition of human NTPDase 8 expressed in COS7 cells; type: cell-based, COS-7; in short: as §3
# T8 sequence (Q5MY95 whole entry): T1 sequence (whole entry)
inhibition [1],inhibition [2],inhibition [4],Compound,inhibition [3],inhibition [5],inhibition [6],inhibition [7],Stability [8],Stability [9],IC50 [10],Activity [11],Activity [12],Activity [13],remaining at 24 h [14],Ki [15],Ki [16],Activity [8],Activity [9]
0%,0%,0%,CCOP(=O)(CNC(=O)CCCNC(=O)[C@H]1O[C@@H](n2cnc3c(N)ncnc32)[C@H](O)[C@@H]1O)OCC,32%,0%,–,–,–,–,–,–,–,–,–,–,–,–,–
–,–,–,CCOP(=O)(Cc1ccc(NC(=O)CCCNC(=O)[C@H]2O[C@@H](n3ccc(=O)[nH]c3=O)[C@H](O)[C@@H]2O)cc1)OCC,6%,48%,-8%,7%,Stable,Stable,–,–,–,–,–,–,–,–,–
0%,0%,0%,CCOP(=O)(CNC(=O)CNC(=O)[C@H]1O[C@@H](n2cnc3c(N)ncnc32)[C@H](O)[C@@H]1O)OCC,61%,25%,–,–,–,–,–,6%,33%,-2%,–,–,–,–,–
0%,0%,0%,CCOP(=O)(Cc1ccc(NC(=O)CNC(=O)[C@H]2O[C@@H](n3cnc4c(N)ncnc43)[C@H](O)[C@@H]2O)cc1)OCC,–,0%,6%,7%,–,–,–,–,–,–,–,–,–,–,–
0%,0%,0%,CCOP(=O)(CNC(=O)CCNC(=O)[C@H]1O[C@@H](n2cnc3c(N)ncnc32)[C@H](O)[C@@H]1O)OCC,29%,0%,–,–,–,–,–,–,–,–,–,–,–,–,–
–,–,–,CCN(CC)c1ncnc2c1ncn2[C@@H]1O[C@H](COP(=O)(O)OP(=O)(O)C(Br)(Br)P(=O)(O)O)[C@@H](O)[C@H]1O,–,–,–,–,–,–,–,–,–,–,–,112 µM,> 100 µM,–,–
0%,–,0%,CCOP(=O)(CNC(=O)CCNC(=O)[C@H]1O[C@@H](n2ccc(=O)[nH]c2=O)[C@H](O)[C@@H]1O)OCC,43%,0%,-3%,6%,–,–,–,-16%,13%,11%,–,–,–,–,–
0%,–,0%,CCOP(=O)(CCNC(=O)CNC(=O)[C@H]1O[C@@H](n2ccc(=O)[nH]c2=O)[C@H](O)[C@@H]1O)OCC,-7%,22%,9%,8%,–,–,–,–,–,–,–,–,–,–,–
–,–,–,CCOP(=O)(Cc1ccc(NC(=O)CCCNC(=O)[C@H]2O[C@@H](n3cnc4c(N)ncnc43)[C@H](O)[C@@H]2O)cc1)OCC,37%,0%,–,–,–,–,–,–,–,–,–,–,255 µM,–,–

Compound,inhibition [1],inhibition [2],inhibition [4],inhibition [3],inhibition [5],inhibition [6],inhibition [7],Stability [8],Stability [9],IC50 [10],Activity [11],Activity [12],Activity [13],remaining at 24 h [14],Ki [15],Ki [16],Activity [8],Activity [9]
CCOP(=O)(Cc1ccc(NC(=O)CNC(=O)[C@H]2O[C@@H](n3ccc(=O)[nH]c3=O)[C@H](O)[C@@H]2O)cc1)OCC,0%,–,50%,22%,0%,-10%,4%,Stable,Stable,42 µM,-7%,-21%,-42%,> 95%,–,–,–,–
CCOP(=O)(CNC(=O)CCCNC(=O)[C@H]1O[C@@H](n2ccc(=O)[nH]c2=O)[C@H](O)[C@@H]1O)OCC,0%,–,45%,–,0%,-3%,21%,–,–,101 µM,–,–,–,–,–,–,–,–
CCOP(=O)(CNC(=O)CNC(=O)[C@H]1O[C@@H](n2ccc(=O)[nH]c2=O)[C@H](O)[C@@H]1O)OCC,0%,–,–,–,0%,17%,38%,–,–,374 µM,12%,58%,46%,–,–,–,–,–
CCOP(=O)(Cc1ccc(NC(=O)CCNC(=O)[C@H]2O[C@@H](n3cnc4c(N)ncnc43)[C@H](O)[C@@H]2O)cc1)OCC,0%,–,–,46%,0%,15%,–,–,–,–,-7%,16%,11%,–,–,–,–,–
CCOP(=O)(Cc1ccc(NC(=O)CCNC(=O)[C@H]2O[C@@H](n3ccc(=O)[nH]c3=O)[C@H](O)[C@@H]2O)cc1)OCC,0%,–,–,10%,40%,7%,14%,–,–,–,-5%,14%,-6%,> 95%,–,–,Active,Active
